Assay results of several laboratories.
Target: BDNF/NT-3 growth factors receptor (NTRK2, Homo sapiens, UniProt Q16620)

The remaining binding of `Cc1nccc(COC(=O)N2C[C@@H]3[C@@H](CNC(=O)c4ccc5[nH]nnc5c4)[C@@H]3C2)n1` is reported as 100% (cell-free assay; competition with immobilised ligand; 1 µM).
`Cc1ccc(C(=O)Nc2ccc(CN3CCN(C)CC3)c(C(F)(F)F)c2)cc1C#Cc1cnc2cccnn12` has a remaining signal of 2.3% (cell-free assay; 23.5 nM).
For `CC(C)(C)c1nc(-c2cccc(NS(=O)(=O)c3c(F)cccc3F)c2F)c(-c2ccnc(N)n2)s1`, the remaining activity was 100% (enzyme activity; inhibitor; radiometric; 1 µM).
For `O=C(Nc1cnn(-c2csc(C(=O)NC3COC3)c2)c1)Nc1ccccc1Cl`, the remaining activity was 84.2% (enzyme activity; inhibitor; 5 µM).
`O=C(Nc1cccc(C(=O)Nc2ccc3[nH]ncc3c2)c1)Nc1cccc(C(F)(F)F)c1` gave an inhibition of 24.5% (enzyme activity; inhibitor; FRET; 1 µM).
The remaining signal of `N#CCCc1ccc2c(c1)-c1[nH]c3ccc([N+](=O)[O-])cc3c1CC(=O)N2` is reported as 86.4% (cell-free assay; 0.5 µM).
`O=C(Cc1ccc(C(F)(F)F)cc1)Nc1cccc(C(=O)Nc2ccc3[nH]ncc3c2)c1` gave an inhibition of 16.8% (enzyme activity; inhibitor; FRET; 1 µM).
The remaining signal of `O=C1NC(=O)c2cc(Nc3ccc(F)cc3)c(Nc3ccc(F)cc3)cc21` is reported as 91.9% (cell-free assay; 0.5 µM).
With `CNC(=O)Nc1ccc2c(c1)[C@@]1(CC2)OC(=O)N(CC(=O)N(Cc2ccc(F)cc2)[C@@H](C)C(F)(F)F)C1=O` the remaining binding was 89% (cell-free assay; competition with immobilised ligand; 1 µM).
`CCN(CC)CCNC(=O)c1c(C)[nH]c(/C=C2\C(=O)Nc3ccc(F)cc32)c1C` has an inhibition of 100% (cell-free assay; 10 µM).
The remaining signal of `O=C1Nc2ccc(Cl)cc2C1=Cc1cc(Cl)c(O)c(Cl)c1` is reported as 61.1% (cell-free assay; 0.5 µM).
`CN1CCN(CC(=O)Nc2cccc(C(=O)Nc3ccc4[nH]ncc4c3)c2)CC1` gave an inhibition of 13.3% (enzyme activity; inhibitor; FRET; 1 µM).
With `Cc1cc(-n2nc(Cc3cc(F)cc(C(F)(F)F)c3)nc2C)ccc1C(N)=O` the remaining binding was 98% (cell-free assay; competition with immobilised ligand; 1 µM).
`Cc1cc(NC(=O)c2cccc3cc(-c4cccc5[nH]nc(N)c45)ccc23)ccc1F` has an activity vs control of 107% (enzyme activity; inhibitor; 0.1 µM).
`O=C(Nc1ccc(C(F)(F)F)cc1)Nc1cccc(C(=O)Nc2ccc3[nH]ncc3c2)c1` gave an inhibition of 14% (enzyme activity; inhibitor; FRET; 1 µM).
`CN(c1ccnc(CNc2nc(Nc3ccc4c(c3)CC(=O)N4)ncc2C(F)(F)F)n1)S(C)(=O)=O` gave a remaining binding of 21% (cell-free assay; competition with immobilised ligand; 1 µM).
With `O=C(Nc1ccc(C(F)(F)F)cc1)Nc1cccc(C(=O)Nc2ccc3[nH]nc(-c4ccccc4)c3c2)c1` the inhibition was 14.7% (enzyme activity; inhibitor; FRET; 1 µM).
With `Cc1ccc(NC(=O)c2ccc(CN3CCN(C)CC3)cc2)cc1Nc1nc(-c2cccnc2)cs1` the remaining signal was 101% (cell-free assay; 0.5 µM).
With `CCCOc1ccc(OC)c(F)c1C(=O)c1ccc(C(=O)N[C@@H]2CNC[C@H]2NC(=O)c2ccc3[nH]ncc3c2)cc1` the remaining activity was 71% (enzyme activity; inhibitor; 10 µM).
With `O=C(Nc1ccc(I)cc1)Nc1cccc(C(=O)Nc2ccc3[nH]ncc3c2)c1` the inhibition was 15.9% (enzyme activity; inhibitor; FRET; 1 µM).
`Cc1c(NC(=O)c2cc(C(N)=O)nc3cc(F)ccc23)c(C(F)(F)F)nn1Cc1ccc(C(C)(C)C)cc1` gave a remaining binding of 100% (cell-free assay; competition with immobilised ligand; 1 µM).
`Cc1ccc(NC(=O)c2ccc(C)c(C(F)(F)F)c2)cc1C#Cc1nn(C2CCC(O)CC2)c2ncnc(N)c12` (stereo not shown) gave a remaining signal of 4% (cell-free assay; 10 µM).
`C[C@H](c1ccc(F)cc1)N(Cc1cccc(C(=O)O)c1)C(=O)c1cnc2ccccc2c1` has a remaining binding of 100% (cell-free assay; competition with immobilised ligand; 1 µM).
With `O=C(Nc1ccc2[nH]ncc2c1)c1cccc(NC(=S)Nc2ccc(C(F)(F)F)cc2)c1` the inhibition was 19.6% (enzyme activity; inhibitor; FRET; 1 µM).
The remaining binding of `O=C(Nc1ccc(Oc2ccc(F)cc2)cc1)N1CCc2ncccc2[C@H]1c1ccc(F)cc1` is reported as 84% (cell-free assay; competition with immobilised ligand; 1 µM).
`O=C(Nc1cccc(C(=O)Nc2ccc3[nH]ncc3c2)c1)Nc1ccccc1C(F)(F)F` has an inhibition of 25.7% (enzyme activity; inhibitor; FRET; 1 µM).
For `O=C1CCc2cc(Nc3cc(OC4CCOCC4)c([N+](=O)[O-])cc3Cl)ccc2N1`, the remaining binding was 100% (cell-free assay; competition with immobilised ligand; 1 µM).
The remaining activity of `Cc1sc(C(=O)NC2COC2)cc1-n1cc(NC(=O)Nc2c(F)cccc2Cl)cn1` is reported as 92.4% (enzyme activity; inhibitor; 10 µM).
